Results: ChEMBL document CHEMBL1132544, “Synthesis and biological evaluation of novel prodrugs of anthracyclines for selective activation by the tumor-associated protease plasmin” (1999)
In brackets after ≈: the same amount, converted by molar mass.

Legend:
Format in all cases: functional
EVSA-T = test: Cytotoxicity against EVSA-T tumor cell line; details: Homo sapiens, read-out: ID50 (the source's name)
Outline: (§1)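 Seven human tumour lines, continuous exposure to (pro)drug for 5 days, antiproliferative effect read by microculture sulforhodamine B (SRB) assay. ID50 = concentration giving 50% inhibition of cell growth relative to untreated control cultures, in ng/mL.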

MCF7 = test: Cytotoxicity against MCF-7 tumor cell line; details: Homo sapiens, read-out: ID50 (the source's name); outline: as §1
A498 = test: Cytotoxicity against A 498 tumor cell line; details: Homo sapiens, read-out: ID50 (the source's name); outline: as §1
WiDr = test: Cytotoxicity against WIDR tumor cell line; details: Homo sapiens, read-out: ID50 (the source's name); outline: as §1
[1] = Cytotoxicity against M19 tumor cell line; details: Homo sapiens; read-out: ID50 (the source's name); outline: as §1
IGROV-1 = test: Cytotoxicity against IGROV tumor cell line; details: Homo sapiens, read-out: ID50 (the source's name); outline: as §1
NCI-H226 = test: Cytotoxicity against H 226 tumor cell line; details: Homo sapiens, read-out: ID50 (the source's name); outline: as §1

For `COc1cccc2c1C(=O)c1c(O)c3c(c(O)c1C2=O)C[C@@](O)(C(=O)CO)C[C@@H]3OC1CC(NC(=O)OCc2ccc(NC(=O)[C@H](CCCCN)NC(=O)[C@H](Cc3ccccc3)NC(=O)[C@@H](C)N)cc2)C(O)C(C)O1.Cl.Cl` (stereo partly drawn), the IC50 (EVSA-T) was 0.141 µg/mL, the IC50 (MCF7) was 0.176 µg/mL and the IC50 (A498) was 0.473 µg/mL. It also gave an IC50 (WiDr) of 0.413 µg/mL, an IC50 [1] of 0.437 µg/mL and an IC50 (IGROV-1) of 0.59 µg/mL. For the same compound, the IC50 (NCI-H226) was 0.896 µg/mL.

With `COc1cccc2c1C(=O)c1c(O)c3c(c(O)c1C2=O)C[C@@](O)(C(C)=O)C[C@@H]3OC1CC(NC(=O)OCc2ccc(NC(=O)[C@H](CCCCN)NC(=O)[C@H](Cc3ccccc3)NC(=O)[C@@H](C)N)cc2)C(O)C(C)O1.Cl.Cl` (stereo partly drawn) the IC50 (EVSA-T) was 1.2 µg/mL, the IC50 (MCF7) was 1.21 µg/mL and the IC50 (A498) was 1.16 µg/mL. For the same compound, the IC50 (WiDr) was 2.15 µg/mL, the IC50 [1] was 1.58 µg/mL and the IC50 (IGROV-1) was 0.225 µg/mL. The IC50 (NCI-H226) was 1.7 µg/mL.

For `COc1cccc2c1C(=O)c1c(O)c3c(c(O)c1C2=O)C[C@@](O)(C(C)=O)C[C@@H]3O[C@H]1C[C@H](N)[C@H](O)[C@H](C)O1` [DAUNORUBICIN], the IC50 (EVSA-T) was 0.048 µg/mL (≈ 0.091 µM), the IC50 (MCF7) was 0.329 µg/mL (≈ 0.624 µM) and the IC50 (A498) was 0.487 µg/mL (≈ 0.923 µM). The IC50 (WiDr) was 0.038 µg/mL (≈ 0.072 µM), the IC50 [1] was 0.309 µg/mL (≈ 0.586 µM) and the IC50 (IGROV-1) was 0.113 µg/mL (≈ 0.214 µM). It also gave an IC50 (NCI-H226) of 0.243 µg/mL (≈ 0.461 µM).

`COc1cccc2c1C(=O)c1c(O)c3c(c(O)c1C2=O)C[C@@](O)(C(=O)CO)C[C@@H]3O[C@H]1C[C@H](N)[C@H](O)[C@H](C)O1` [DOXORUBICIN] gave an IC50 (EVSA-T) of 0.008 µg/mL (≈ 0.0147 µM), an IC50 (MCF7) of 0.01 µg/mL (≈ 0.0184 µM) and an IC50 (A498) of 0.09 µg/mL (≈ 0.166 µM). It also gave an IC50 (WiDr) of 0.011 µg/mL (≈ 0.0202 µM), an IC50 [1] of 0.016 µg/mL (≈ 0.0294 µM) and an IC50 (IGROV-1) of 0.06 µg/mL (≈ 0.11 µM). It also gave an IC50 (NCI-H226) of 0.199 µg/mL (≈ 0.366 µM).
